# CSN inh – blocks human CSN-mediated cullin deneddylation; Q92905; Purified CSN, SCF-Nedd8-OG deneddylation, fluorescence polarization; inhibition, % at 12.5 µM; 0.38% of 360,000 active;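 active = pattern-corrected inhibition above about 35%, with an unprinted fluorescence ratio check between 0.5 and 1.5, limit read from the data, passing the limit was not always enough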;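 also: 0% = enzyme with substrate and 100% = substrate without enzyme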
#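 test system = HEK293T-derived human Csn5 enzyme | amount = 0.24 nM Csn5 enzyme, final concentration | medium = Tris/NaCl/DTT buffer, pH 7.5 | schedule = 90 min reaction at room temperature | signal = FP | evaluation = inhibition of Csn5 cleavage, % | compound dosing = single dose of 12.5 µM compound with 0.25% DMSO | probe or stimulus = 10 nM SCFSkp2-Nedd8OG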
# HNF4A DNA FP – change in binding of human HNF4 alpha to DNA; 0.3% of 360,000 active; activity change, % at 10 µM; HNF4a-FITC DNA binding, fluorescence polarization, 1 h; in the data active = activity change above about 30%, passing the limit was not always enough
# Tb MetRS inh – blocks T. brucei methionyl-tRNA synthetase activity. purified T. brucei MetRS, ATP depletion, Kinase-Glo luminescence. inhibition, % at 11.9 µM. 0.4% of 360,000 active;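 active = inhibition above a per-plate cutoff of the control wells' mean inhibition plus 3 SD, cut at about 5.5% in these data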;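 also: 0% = DMSO wells median and 100% = median of wells with control inhibitor compound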
#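 Dosing: 11.9 µM compound single dose, 0.9% DMSO; Assay system: purified T. brucei MetRS enzyme; Measured by: Kinase-Glo luciferase luminescence reporting remaining unconsumed ATP; Schedule: 15 min plus 2 h at 25 °C.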
# TPT1 inhibitor – C. albicans TPT1 enzyme inhibition | 0.81% of 300,000 active | recombinant caTPT1, FP RNA substrate dephosphorylation | inhibition, % at 5 µM | AID 1962;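 active = inhibition above the mean of all tested compounds plus 3 SD, set per screening campaign, cut at about 24% in these data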;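 also: plate controls were DMSO alone for no effect and ferristatin control at 100 nM for full effect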
# IDE cell activ – boosts human insulin-degrading enzyme activity in HEK cells. 0.073% of 340,000 active. FAbeta-B cleavage, fluorescence polarization; 0% vehicle, 100% cell-free pure enzyme wells. activation, % at 5.96 µM;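 active = activation above the mean of all tested compounds plus 3 SD, set per screening campaign, cut at about 17% in these data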
# Target sequence (P14735 whole entry, looked up): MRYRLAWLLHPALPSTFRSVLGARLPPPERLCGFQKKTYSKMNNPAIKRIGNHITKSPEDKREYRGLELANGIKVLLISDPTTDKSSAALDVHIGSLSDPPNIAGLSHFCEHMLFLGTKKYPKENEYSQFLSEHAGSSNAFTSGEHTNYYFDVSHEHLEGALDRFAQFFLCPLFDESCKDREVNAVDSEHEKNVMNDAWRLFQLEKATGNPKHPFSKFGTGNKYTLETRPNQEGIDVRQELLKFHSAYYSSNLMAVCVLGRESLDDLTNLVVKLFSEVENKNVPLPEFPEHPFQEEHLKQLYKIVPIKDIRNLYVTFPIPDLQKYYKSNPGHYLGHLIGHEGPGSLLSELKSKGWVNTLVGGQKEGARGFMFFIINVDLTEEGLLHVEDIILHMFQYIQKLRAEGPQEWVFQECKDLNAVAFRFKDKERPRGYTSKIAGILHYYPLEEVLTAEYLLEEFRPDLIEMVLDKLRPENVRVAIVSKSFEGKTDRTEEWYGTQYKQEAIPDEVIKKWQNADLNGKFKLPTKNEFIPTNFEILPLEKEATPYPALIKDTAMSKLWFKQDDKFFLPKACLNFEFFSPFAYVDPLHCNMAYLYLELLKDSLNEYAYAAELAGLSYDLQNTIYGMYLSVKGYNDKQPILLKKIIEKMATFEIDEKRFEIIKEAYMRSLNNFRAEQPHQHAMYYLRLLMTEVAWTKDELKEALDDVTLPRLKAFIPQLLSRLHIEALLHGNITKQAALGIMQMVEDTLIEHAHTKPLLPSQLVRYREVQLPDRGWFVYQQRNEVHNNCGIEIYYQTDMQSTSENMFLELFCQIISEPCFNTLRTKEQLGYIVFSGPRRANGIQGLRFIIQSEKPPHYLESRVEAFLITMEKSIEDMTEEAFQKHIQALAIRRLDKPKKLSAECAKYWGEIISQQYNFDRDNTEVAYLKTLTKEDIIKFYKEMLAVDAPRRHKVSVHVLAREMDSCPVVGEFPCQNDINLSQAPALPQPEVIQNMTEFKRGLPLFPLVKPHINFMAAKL
# IDE inh – inhibitors of human insulin-degrading enzyme in cells. P14735. HEK cells, FAbetaB cleavage, fluorescence polarization. inhibition, % at 5.59 µM. 0.41% of 320,000 active. AID 434962;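 active = percent inhibition above the average of all tested compounds plus 3 SD, set per screening campaign, cut at about 16% in these data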;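 also: IDE supplied by intact live HEK cells; FP after avidin binding of uncleaved biotin substrate so inhibition keeps polarization high; 0% = DMSO wells and 100% = 60 µM reference IDE inhibitor Ii1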
# TPT1 inh confirm – TPT1 (C. albicans) inhibition, confirmation | shares compounds with TPT1 inhibitor | 74% of 2,400 active | AID 2149 | recombinant caTPT1, fluorescence polarization, RNase T1 coupled | inhibition, % at 5 µM;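 active = inhibition above the primary screen limit, the mean inhibition of all tested compounds plus 3 SD, cut at about 25% in these data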
# RNase T1 counter – blocks Aspergillus oryzae RNase T1, a TPT1 counter-screen | shares compounds with TPT1 inhibitor | 83% of 2,400 active | AID 2153 | inhibition, % at 5 µM | RNase T1 cleavage, fluorescence polarization, 1536-well;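 active = inhibition above the solvent-only control well mean plus 3 SD, limit set per screening run, cut at about 23% in these data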;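 also: plate controls were DMSO wells with enzyme for no effect and wells without RNase T1 for full effect; inhibitors block cleavage so intact labeled substrate keeps polarization high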
# Starred values were filed as active, the others as inactive; . = no result given. Only some compounds are listed: those with a hit (about 1.7% of all), similar ones and a draw of the others.
SMILES,CSN inh,HNF4A DNA FP,Tb MetRS inh,TPT1 inhibitor,IDE cell activ,IDE inh,TPT1 inh confirm,RNase T1 counter
Cc1cccc(N2C(=O)NC(=O)/C(=C/c3ccc([N+](=O)[O-])o3)C2=O)c1,.,.,.,27.8*,.,2.0,17.5,17.9
C#C[C@]1(O)CC[C@H]2[C@@H]3CCC4=Cc5nc6nc7ccccc7n6cc5C[C@]4(C)[C@H]3CC[C@@]21C,14.4,10.0,-0.9,32.2*,-0.7,3.4,33.4*,43.9*
CCCNC(=O)N1[C@H]2CC[C@@H]1C(C(=O)OC)=C(c1c(C)noc1C)C2,-7.2,-2.2,-0.2,.,-3.6,0.1,.,.
Cc1cc(/C=C2\C(=O)NC(=O)N(c3ccc(Cl)cc3)C2=O)c(C)n1-c1sc2c(c1C#N)CCCC2,26.8,5.3,0.5,45.8*,-3.4,4.0,18.6,27.5*
O=c1[nH]c(O)c(/C=C2/C=CC(c3cc(Cl)ccc3Cl)=N2)c(=O)[nH]1,17.5,7.6,0.7,93.5*,-45.6,8.8,108.3*,103.4*
CN1CCN(CCOC2c3ccccc3CSc3ccc(Cl)cc32)CC1 (centres undefined),6.0,-0.9,0.2,55.4*,0.8,-0.2,3.2,8.6
O=C1NC(=O)C(=Cc2ccc(-c3ccc(F)cc3O)o2)C(=O)N1,-2.3,-0.8,-0.5,25.1*,0.4,6.8,42.5*,62.9*
CCCCn1c(O)c(/C=N/NC(=O)c2ccncc2)c(=O)[nH]c1=S,26.8,47.9*,-0.5,29.6*,5.6,1.1,19.8,28.5*
CCCNC(=O)c1c(N)n(Cc2ccco2)c2nc3ccccc3nc12,.,.,.,15.4,.,10.3,.,.
C=CCn1c(O)c(C=Nc2c(C)n(C)n(-c3ccccc3)c2=O)c(=O)[nH]c1=O,4.9,5.2,0.1,38.3*,1.2,3.7,17.5,23.8*
O=C(N/N=C/c1c(O)n(-c2ccccc2)c(=O)[nH]c1=O)c1ccncc1,10.8,7.4,0.3,15.9,-8.2,-1.7,.,.
CC(C)CCn1c(N)c(C(=O)NCc2cccs2)c2nc3ccccc3nc21,10.2,6.4,0.3,0.5,3.5,-1.2,.,.
CCS(=O)(=O)Nc1cccc(C(=C2CCCCC2)c2cnc[nH]2)c1,0.7,5.0,0.1,-1.9,0.2,-2.7,.,.
Nc1c([N+](=O)[O-])cc(F)c(N2CCNCC2)c1Br,-1.5,1.2,-0.3,26.7*,-4.7,-0.2,9.1,9.8
CN1CCN(c2c(F)cc([N+](=O)[O-])c(N)c2Br)CC1,3.7,3.6,-0.3,-0.7,1.7,4.5,.,.
Cc1ccc(OCCn2cccc2/C=C2/C(=O)NC(=O)N(Cc3ccco3)C2=O)cc1,29.2,-7.6,0.6,25.4*,-4.2,2.8,40.5*,27.4*
C=CCn1c(O)c(/C=C2\C=Nc3ccccc32)c(=O)[nH]c1=O,7.7,1.3,0.4,35.5*,.,-3.0,13.5,20.6
C/C(=N\Nc1ccccc1)c1c(O)n(Cc2ccccc2)c(=O)[nH]c1=O,-11.8,0.0,0.0,5.0,1.9,5.5,.,.
Cn1c(O)c(C=Nc2ccccc2)c(=O)n(C)c1=O,-4.7,0.6,-0.9,4.1,4.0,-2.3,.,.
COC(=O)CC(NC(=S)N1CC2C[C@@H](C1)Cn1c2cccc1=O)C(=O)OC (some centres undefined),1.5,-2.5,-0.9,0.0,0.1,2.5,.,.
COc1ccccc1-n1c(O)c(/C=C2\C=Nc3ccccc32)c(=O)[nH]c1=O,3.6,1.1,-0.5,28.7*,0.9,1.9,15.3,22.2*
CC1=Nc2ccccc2/C1=C/c1c(O)[nH]c(=O)[nH]c1=O,4.7,2.0,0.0,3.2,4.2,4.3,.,.
CC(C)CNC(=O)c1c(N)n(Cc2ccco2)c2nc3ccccc3nc12,16.6,3.5,0.6,28.5*,0.2,11.6,16.1,23.0*
C=CCn1c(=O)c(C=Nc2cccnc2Cl)c(O)n(CCCC)c1=O,28.9,8.4,0.6,43.5*,-4.5,6.9,13.3,23.3*
CCOc1ccc(-n2c(O)c(/C=C3\C=Nc4ccccc43)c(=O)[nH]c2=O)cc1,-0.6,-7.6,-0.9,22.9,-2.3,0.8,.,.
SMILES,CSN inh,HNF4A DNA FP,Tb MetRS inh,TPT1 inhibitor,IDE cell activ,IDE inh,TPT1 inh confirm,RNase T1 counter
Cc1ccc(-n2c(O)c(/C=N/NC(=O)c3ccncc3)c(=O)[nH]c2=O)cc1,10.4,18.6,-0.5,30.0*,0.2,6.5,46.8*,56.4*
CN(C)c1ccc(/C=C2\C(=O)NC(=O)N(Cc3ccc(F)cc3)C2=O)cc1,7.2,2.3,-0.4,28.9*,5.2,-2.4,47.7*,67.9*
Cc1c(N=Cc2c(O)n(C)c(=O)[nH]c2=O)c(=O)n(-c2ccccc2)n1C,14.5,8.2,0.4,-4.9,.,1.7,.,.
Cc1ccc(N2C(=O)/C(=C/c3ccc(CN(CCC#N)S(C)(=O)=O)o3)C(=O)NC2=S)cc1C,.,.,.,46.0*,.,10.2,47.6*,57.3*
CNC(=O)Oc1ccccc1C1CCCCC1,0.0,-7.9,-0.4,.,4.5,.,.,.
COc1ccc(OC)c(N2C(=O)/C(=C/c3ccco3)C(=O)NC2=S)c1,.,.,.,67.9*,.,2.1,54.6*,27.0*
C=CCN1C(=O)C2(C(C(=O)OCC)=C(N)Oc3ccccc32)c2c1c1ccccc1oc2=O (centres undefined),-2.1,-3.6,-1.8,0.5,3.0,1.5,.,.
Cc1ccc(C)c(Cn2c(C(=O)O)c(C=O)c3ccccc32)c1,116.4,163.6,-0.6,123.5*,0.7,9.0,142.6*,137.0*
CN(C)c1cccc2c(C#N)ccc(N(C)C)c12,-2.8,-1.0,0.0,-1.4,.,4.9,.,.
COc1ccc(C(=O)O/N=C(/C(N)=O)P(=O)(OC(C)C)OC(C)C)cc1,-4.0,0.1,-0.2,-0.3,.,3.4,.,.
Cc1cccc(N2C(=O)/C(=C/c3ccc(CN(CCC#N)S(C)(=O)=O)o3)C(=O)NC2=S)c1,31.2,21.7,-1.0,33.7*,4.4,1.4,21.5,28.9*
COC(=O)C1=C(c2cc3ccccc3s2)C[C@@H]2CC[C@H]1N2C(=O)NC1CCCCC1,4.5,-1.0,-0.6,-1.5,3.4,-0.1,.,.
CCOC(=O)c1c(-n2c(C)cc(/C=C3\C(=O)NC(=O)N(C)C3=O)c2C)sc2c1CCCC2,1.9,2.2,-0.5,17.3,2.0,6.9,.,.
Cn1c(O)c(/C=N/NC(=O)c2ccncc2)c(=O)n(C)c1=S,21.8,14.3,0.9,116.3*,.,2.6,100.7*,110.5*
CC(C)OCCCNC(=O)c1c(N)n(Cc2cccs2)c2nc3ccccc3nc12,6.8,3.6,0.6,26.5*,7.9,-8.4,10.3,12.4
O=C(/C=C/c1c[nH]c2ccccc12)c1c(O)n(CCc2ccccc2)c(=O)[nH]c1=O,-75.0,-95.7,-0.1,169.0*,.,-5.3,176.8*,161.9*

# Screens deposited in PubChem by several laboratories.
